Results reported in PMC7825275 (Cancer chemotherapy and pharmacology, 2019).

Columns and labels:
[1] = Ultrafilterable carboplatin; format: in vivo, human
Procedure, shortened: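 Ultrafilterable platinum was measured by atomic absorption spectrophotometry in patient plasma. […] Plasma was spun at ~1,000 x g for 10 min and stored at −70°C or colder. Parameters were derived non-compartmentally. AUC targeting bias and precision were taken as mean prediction error and root mean squared prediction error. Cycles were compared by 2-sided exact Wilcoxon signed rank.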

[2] = Paclitaxel plasma pharmacokinetics; format: in vivo, human; settings: cycle 1 (veliparib -) vs cycle 2 (veliparib +)
Procedure, shortened: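 Patient plasma from heparinized blood drawn pre-dose and at 0.5–24 h after start of IV paclitaxel infusion, in the chemotherapy-alone lead-in cycle and in the veliparib cycle (day 3). Samples were spun at ~1,000 x g for 10 min and plasma held at −70°C or colder. Quantitation was by LC-MS/MS with [13C6]-paclitaxel internal standard. Parameters were derived non-compartmentally and paired cycles compared by 2-sided exact Wilcoxon signed rank.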

[3] = test system: patients with advanced solid tumors; format: in vivo, human; settings: with veliparib 100 mg BID and carboplatin AUC 6
Procedure, shortened: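 Standard 3+3 escalation with modified Fibonacci steps. Oral veliparib was given every 12 h on days 1–7 of 21-day cycles, with IV carboplatin/paclitaxel on day 3. For the first 46 patients, cycle 1 was chemotherapy alone and DLT was scored in cycle 2; afterwards all three agents were given in cycle 1, which was the DLT cycle. Growth factors were barred in cycles 1–2. MTD was the highest dose with ≤1/6 DLTs.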

[4] = test system: patients; settings: days 1-5, with veliparib 10 mg bid; cited from earlier work
[5] = test system: patients with advanced solid tumors; assay: Toxicity by grade; format: in vivo, human; settings: initial cycle of carboplatin and paclitaxel without veliparib
Procedure, shortened: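 Adverse events were tabulated descriptively as maximum grade in three groups: the chemotherapy-only lead-in cycle, the first veliparib-containing cycle, and all cycles. CBC and serum chemistry including liver function tests were drawn weekly during cycles 1–2, then at the start of every cycle. Veliparib was oral, twice daily on days 1–7; carboplatin/paclitaxel were IV every 21 days.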

N.N.O=C([O-])C1(C(=O)[O-])CCC1.[Pt+2] [carboplatin]
Carboplatin exposure, effect of the presence of veliparib or veliparib dose ([1]; cycle 1 (veliparib -) vs cycle 2 (veliparib +)): not impacted | ME as % of AUC 6 mg•min/mL ([1]; in the absence of veliparib): 31% | RMSE as % of AUC 6 mg•min/mL ([1]; in the absence of veliparib): 57% | ME as % of AUC 6 mg•min/mL ([1]; in the presence of veliparib): 22% | RMSE as % of AUC 6 mg•min/mL ([1]; in the presence of veliparib): 45%

CC(=O)O[C@H]1C(=O)[C@@]2(C)[C@H]([C@H](OC(=O)c3ccccc3)[C@]3(O)C[C@H](OC(=O)[C@H](O)[C@@H](NC(=O)c4ccccc4)c4ccccc4)C(C)=C1C3(C)C)[C@]1(OC(C)=O)CO[C@@H]1C[C@@H]2O [paclitaxel]
paclitaxel exposure, effect of the presence of veliparib or veliparib dose [2]: not impacted | MTD and RP2D, paclitaxel dose [3]: 200 mg/m^2

CC[C@@]1(O)C(=O)OCc2c1cc1n(c2=O)Cc2cc3c(CN(C)C)c(O)ccc3nc2-1 [topotecan]
MTD, topotecan dose [4]: 0.6 mg

carboplatin and paclitaxel
neutropenia grade 3 [5]: 20% | neutropenia grade 4 [5]: 24% | neutropenia, % of patients [5]: 56%
